Converted amounts (≈) assume the structure as drawn.
Key:
Staphylococcus aureus [1] = test: Antimicrobial activity against methicillin-resistant Staphylococcus aureus RCMB 2658 clinical isolate after 20 hrs by broth microdilution method; format: functional; details: RCMB 2658, 20 h
Method in brief: (§1)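 CLSI broth microdilution in cation-adjusted Mueller Hinton broth. Compounds were serially diluted in triplicate and plates held at 37 °C for 20 h. MIC was taken by eye as the lowest concentration with no visible growth, and the average of the triplicate determinations is reported.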

[2] = Aqueous solubility of the compound in PBS after 2 hrs by turbidity assay; format: physicochemical
Method in brief: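 Serial dilutions were made […] and diluted 100-fold into PBS. After 2 h, turbidity was read at 540 nm with pre-addition background subtracted. Turbidity was taken as absorbance > blank mean + 3 SD. Solubility limit is the highest concentration with no turbidity.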

Enterococcus faecium [3] = test: Antimicrobial activity against vancomycin-resistant Enterococcus faecium ATCC 700221 after 20 hrs by broth microdilution method; format: functional; details: ATCC 700221, 20 h; method in brief: as §1
Staphylococcus aureus [4] = test: Bactericidal activity against methicillin-resistant Staphylococcus aureus USA400 NRS123 clinical isolate after 20 hrs by broth microdilution method; format: functional; details: USA400 NRS123, 20 h
Staphylococcus aureus [5] = test: Bactericidal activity against vancomycin-resistant Staphylococcus aureus 10 clinical isolate after 20 hrs by broth microdilution method; format: functional; details: isolate 10, 20 h
Staphylococcus aureus [6] = test: Bactericidal activity against methicillin-sensitive Staphylococcus aureus NRS72 clinical isolate after 20 hrs by broth microdilution method; format: functional; details: NRS72, 20 h
Staphylococcus aureus [7] = test: Bactericidal activity against methicillin-resistant Staphylococcus aureus NRS119 clinical isolate after 20 hrs by broth microdilution method; format: functional; details: NRS119, 20 h
Staphylococcus aureus [8] = test: Bactericidal activity against methicillin-resistant Staphylococcus aureus USA300 NRS384 clinical isolate after 20 hrs by broth microdilution method; format: functional; details: USA300 NRS384, 20 h
Staphylococcus aureus [9] = test: Bactericidal activity against methicillin-resistant Staphylococcus aureus USA100 NRS382 clinical isolate after 20 hrs by broth microdilution method; format: functional; details: USA100 NRS382, 20 h
Staphylococcus aureus [10] = test: Bactericidal activity against methicillin-resistant Staphylococcus aureus USA200 NRS383 clinical isolate after 20 hrs by broth microdilution method; format: functional; details: USA200 NRS383, 20 h
Staphylococcus aureus [11] = test: Bactericidal activity against methicillin-resistant Staphylococcus aureus USA300 assessed as time required to reduce bacterial inoculum to zero colony forming units at 3 times MIC by time kill assay; format: functional
Method in brief: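 Samples taken at 2, 4, 6, 8, 10, 12 and 24 h were serially diluted in PBS and plated on trypticase soy agar. Viable CFU/mL were counted after at least 16 h at 37 °C.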

Enterococcus faecium [12] = test: Bactericidal activity against vancomycin-resistant Enterococcus faecium ATCC 700221 after 20 hrs by broth microdilution method; format: functional; details: ATCC 700221, 20 h
Staphylococcus aureus [13] = test: Antimicrobial activity against vancomycin-resistant Staphylococcus aureus 10 clinical isolate after 20 hrs by broth microdilution method; format: functional; details: isolate 10, 20 h; method in brief: as §1
[14] = Efflux ratio of apparent permeability from basolateral to apical side over apical to basolateral side in human Caco2 cells after 2 hrs by LC/MS/MS analysis; format: ADME, cell-based; details: Caco-2
Method in brief: (§2)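 Caco-2 cells were grown and differentiated for 3 weeks, fed every 2 days. Compound was added to the apical or basolateral side and measured on the opposite side after 2 h by LC/MS/MS. Apical buffer was pH 6.5 transport buffer (glucose, 10 mM HEPES, HBSS) with 100 μM Lucifer yellow; basolateral buffer was pH 7.4. Lucifer yellow fluorescence checked monolayer integrity. Papp = (dQ/dt)/C₀A; efflux ratio = Papp(B→A)/Papp(A→B).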

[15] = Apparent permeability across basolateral to apical side in human Caco2 cells at pH 7.4 after 2 hrs by LC/MS/MS analysis; details: Caco-2, pH 7.4
[16] = Apparent permeability across apical to basolateral side in human Caco2 cells at pH 6.5 after 2 hrs by LC/MS/MS analysis; format: ADME, cell-based; details: Caco-2, pH 6.5; method in brief: as §2
Staphylococcus aureus [17] = test: Potency index, ratio of vancomycin MIC to compound MIC for methicillin-resistant Staphylococcus aureus RCMB 2658 clinical isolate; format: functional

SMILES | MIC (Staphylococcus aureus [1]) | solubility kinetic at 2 h [2] | further results
Cc1nc(-c2ccc(-c3ccoc3)cc2)sc1-c1ccnc(N)n1 | 7.8 µg/mL (≈ 23.3 µM) | 13 µM (≈ 4.35 µg/mL) | 
CCCCc1ccc(-c2nc(C)c(-c3ccnc(-n4cccn4)n3)s2)cc1 | > 25 µg/mL |  | 
CN[C@@H](CC(C)C)C(=O)N[C@H]1C(=O)N[C@@H](CC(N)=O)C(=O)N[C@H]2C(=O)N[C@H]3C(=O)N[C@H](C(=O)N[C@@H](C(=O)O)c4cc(O)cc(O)c4-c4cc3ccc4O)[C@H](O)c3ccc(c(Cl)c3)Oc3cc2cc(c3O[C@H]2O[C@@H](CO)[C@H](O)[C@@H](O)[C@@H]2O[C@@H]2C[C@@](C)(N)[C@@H](O)[C@@H](C)O2)Oc2ccc(cc2Cl)[C@H]1O |  |  | MIC (Enterococcus faecium [3]): > 64 µg/mL; MBC (Staphylococcus aureus [4]): 1 µg/mL (≈ 0.69 µM); MBC (Staphylococcus aureus [5]): > 64 µg/mL; MBC (Staphylococcus aureus [6]): 2 µg/mL (≈ 1.38 µM); MBC (Staphylococcus aureus [7]): 1 µg/mL (≈ 0.69 µM); MBC (Staphylococcus aureus [8]): 1 µg/mL (≈ 0.69 µM); MBC (Staphylococcus aureus [9]): 1 µg/mL (≈ 0.69 µM); MBC (Staphylococcus aureus [10]): 1 µg/mL (≈ 0.69 µM); Time (Staphylococcus aureus [11]): 24 h; MBC (Enterococcus faecium [12]): > 64 µg/mL; MIC (Staphylococcus aureus [13]): > 64 µg/mL
CCCCc1ccc(-c2nc(C)c(-c3ccnc(N)n3)s2)cc1 | 3.12 µg/mL (≈ 9.62 µM) | 42 µM (≈ 13.6 µg/mL) | efflux ratio at 2 h [14]: 1.1; Papp B→A at 2 h [15]: 17 ×10⁻⁶ cm/s; Papp A→B at 2 h [16]: 14.9 ×10⁻⁶ cm/s
CCCCc1ccc(-c2nc(C)c(-c3ccnc(NC(=N)N)n3)s2)cc1 | 1.56 µg/mL (≈ 4.26 µM) |  | 
CCCCc1ccc(-c2nc(C)c(-c3ccn4ncnc4n3)s2)cc1 | > 25 µg/mL |  | 
CCCCc1ccc(-c2nc(C)c(-c3ccnc(NC(=N)N(C)C)n3)s2)cc1 | 0.78 µg/mL (≈ 1.98 µM) | 53 µM (≈ 20.9 µg/mL) | 
CCCCc1ccc(-c2nc(C)c(-c3ccnc(NC)n3)s2)cc1 | > 25 µg/mL |  | 
Cc1nc(-c2ccc(-c3ccsc3)cc2)sc1-c1ccnc(N)n1 | 6.25 µg/mL (≈ 17.8 µM) | 8.5 µM (≈ 2.98 µg/mL) | 
CCCCc1ccc(-c2nc(C)c(C(=O)/C=C/N(C)C)s2)cc1 | > 25 µg/mL |  | 
Cc1nc(-c2ccc(C=C3CCCC3)cc2)sc1-c1ccnc(N)n1 | 1.17 µg/mL (≈ 3.36 µM) |  | 
Cc1nc(-c2ccc(C3=CCCC3)cc2)sc1-c1ccnc(N)n1 | 3.12 µg/mL (≈ 9.33 µM) | 35 µM (≈ 11.7 µg/mL) | 
Cc1nc(-c2ccc(C=C3CCCCC3)cc2)sc1-c1ccnc(N)n1 | 1.56 µg/mL (≈ 4.3 µM) |  | 
Cc1nc(-c2ccc(C3=CCCCC3)cc2)sc1-c1ccnc(N)n1 | 0.78 µg/mL (≈ 2.24 µM) | 37 µM (≈ 12.9 µg/mL) | Ratio (Staphylococcus aureus [17]): 1
